How the values were obtained:
[1] = tested on: Trypanosoma brucei brucei; assay: Antitrypanosomal activity against Trypanosoma brucei brucei BF427 assessed as growth inhibition measured after 48 hrs by Alamar blue assay; format: functional; conditions: BF427, 48 h
How it was run: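 Bloodstream-form parasites in HMI-9 medium are exposed to serial compound dilutions in triplicate. Viability is read with Alamar Blue at 48 h. EC50 and EC90 come from nonlinear regression. Pentamidine isethionate is the control.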

[2] = Selectivity index, ratio of EC50 for human HepG2 cells to EC50 for Trypanosoma brucei brucei BF427; format: toxicity; conditions: read-out: Ratio EC50
[3] = Selectivity index, ratio of EC50 for human CRL8155 cells to EC50 for Trypanosoma brucei brucei BF427; format: toxicity; conditions: read-out: Ratio EC50
[4] = tested on: HepG2; assay: Cytotoxicity against human HepG2 cells assessed as growth inhibition after 48 hrs by Alamar blue assay; format: cell-based; conditions: for EC50: Homo sapiens, HepG2, 48 h; for EC90: human, hepg2, 48 h
How it was run: (§1)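 CRL-8155 lymphoblasts or HepG2 hepatocellular carcinoma cells are exposed 48 h to serial compound dilutions in quadruplicate. Growth is read with Alamar Blue, and 50% and 90% inhibitory concentrations come from nonlinear regression. Quinacrine is the control.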

[5] = Cytotoxicity against human CRL8155 cells assessed as growth inhibition after 48 hrs by Alamar blue assay; format: cell-based; conditions: for EC50: Homo sapiens, CRL8155, 48 h; for EC90: human, crl8155, 48 h; how it was run: as §1

CC(C)(CNC(=O)c1ccccc1)c1nc(-c2ccccc2)cs1
EC50 [1]: > 10 µM | EC90 [1]: > 10 µM

O=C(Nc1ccc2sc(-c3ccccc3F)nc2c1)N1CCCC1
selectivity ratio [2]: > 51 | selectivity ratio [3]: > 51 | EC50 [1]: 0.983 µM | EC90 [1]: 1.24 µM | EC50 [4]: > 50 µM | EC90 [4]: > 50 µM | EC50 [5]: > 50 µM | EC90 [5]: > 50 µM

C[C@@H]1CCC[C@H](C)N1C(=O)NCCc1nc(-c2cccc(F)c2)cs1
selectivity ratio [2]: > 125 | selectivity ratio [3]: > 125 | EC50 [1]: 0.399 µM | EC90 [1]: 0.564 µM | EC50 [4]: > 50 µM | EC90 [4]: > 50 µM | EC50 [5]: > 50 µM | EC90 [5]: > 50 µM

CN1CCN(C(=O)Nc2ccc3sc(-c4cccc(F)c4)nc3c2)CC1
EC50 [1]: 3.15 µM | EC90 [1]: 7.55 µM

O=C(Nc1ccc2sc(-c3ccccc3)nc2c1)c1cscn1
EC50 [1]: > 10 µM | EC90 [1]: > 10 µM

O=C(Nc1ccc2sc(-c3ccc(F)c(F)c3)nc2c1)N1CCC(O)C1 (stereo not given)
EC50 [1]: 7.68 µM | EC90 [1]: 13.6 µM

N#CC1CCN(C(=O)Nc2ccc3sc(-c4ccc(F)c(F)c4)nc3c2)C1 (stereo not given)
EC50 [1]: 2.85 µM | EC90 [1]: 4.67 µM

CCN(CC)CCCC(C)Nc1c2ccc(Cl)cc2nc2ccc(OC)cc12 (stereo not given) [QUINACRINE]
EC50 [4]: 10.4 µM | EC90 [4]: 18.2 µM | EC50 [5]: 4.23 µM | EC90 [5]: 9.94 µM

O=C(Nc1ccc2sc(-c3ccc(F)cc3)nc2c1)c1ccccc1
EC50 [1]: 1.92 µM | EC90 [1]: 3 µM

CC(C)(Cc1csc(-c2ccccc2)n1)NC(=O)c1ccccc1
EC50 [1]: > 10 µM | EC90 [1]: > 10 µM

O=C(Nc1ccc2sc(-c3cccc(F)c3)nc2c1)c1ccccc1
EC50 [1]: 1.78 µM | EC90 [1]: 3.62 µM

O=C(Nc1ccc2sc(-c3ccccc3)nc2c1)N1CCSC1
EC50 [1]: 1.24 µM | EC90 [1]: 2.38 µM

COC1CCN(C(=O)Nc2ccc3sc(-c4ccc(F)c(F)c4)nc3c2)C1 (stereo not given)
EC50 [1]: 3.05 µM | EC90 [1]: 4.59 µM

O=C(Nc1ccc2sc(-c3cccc(F)c3)nc2c1)N1CCN(C(=O)Nc2ccc3sc(-c4cccc(F)c4)nc3c2)CC1
EC50 [1]: > 20 µM | EC90 [1]: > 20 µM

O=C(Nc1ccc2nc(-c3ccc(F)c(F)c3)sc2c1)N1CCC(F)C1 (stereo not given)
EC50 [1]: > 20 µM | EC90 [1]: > 20 µM

O=C(Nc1ccc2sc(-c3ccc(F)cc3F)nc2c1)N1CCCC1
EC50 [1]: 0.929 µM | EC90 [1]: 1.48 µM

O=C(Nc1nc2ccc(-c3ccc(F)c(F)c3)cc2s1)N1CCC(F)C1 (stereo not given)
EC50 [1]: 2.23 µM | EC90 [1]: > 20 µM

Cc1nc2cc(NC(=O)N3CCCC3)ccc2s1
EC50 [1]: > 20 µM | EC90 [1]: > 20 µM

O=C(NCCc1nc(-c2cccc(F)c2)cs1)N1CCc2ccccc2C1
EC50 [1]: 9.76 µM | EC90 [1]: 13.8 µM

O=C(Nc1ccc2sc(-c3ccccc3)nc2c1)N1CC=CCC1
EC50 [1]: 1.12 µM | EC90 [1]: 1.35 µM

O=C(NCCc1nc(-c2cccc(F)c2)cs1)N1CCCc2ccccc21
EC50 [1]: 5.95 µM | EC90 [1]: 14 µM

O=C(Nc1ccc2scnc2c1)N1CCCC1
EC50 [1]: > 20 µM | EC90 [1]: > 20 µM

CC(C)(Cc1csc(-c2ccccc2)n1)NC(=O)N1CCCCCC1
EC50 [1]: > 10 µM | EC90 [1]: > 10 µM

O=C(Nc1ccc2sc(-c3ccccc3)nc2c1)c1ccsc1
EC50 [1]: 1.57 µM | EC90 [1]: 2.49 µM

CC(C)(Cc1nc(-c2ccccc2)cs1)NC(=O)c1ccccc1
EC50 [1]: > 10 µM | EC90 [1]: > 10 µM

NC1CCN(C(=O)Nc2ccc3sc(-c4ccc(F)c(F)c4)nc3c2)C1 (stereo not given)
EC50 [1]: 2.32 µM | EC90 [1]: 2.72 µM

CC(C)(Cc1nc(-c2cccc(F)c2)cs1)NC(=O)c1ccccc1
EC50 [1]: > 10 µM | EC90 [1]: > 10 µM

O=C(Nc1ccc2sc(-c3ccc(F)c(F)c3)nc2c1)N1CCC(F)(F)CC1
EC50 [1]: 2.98 µM | EC90 [1]: 4.17 µM

CC(C)(Cc1csc(-c2ccccc2)n1)NC(=O)N1CCCC1
EC50 [1]: > 10 µM | EC90 [1]: > 10 µM

O=C(Nc1ccc2[nH]c(-c3ccccc3)nc2c1)c1ccccc1
EC50 [1]: > 10 µM | EC90 [1]: > 10 µM

O=C(Nc1ccc2sc(-c3ccccc3)nc2c1)c1nccs1
EC50 [1]: 5.86 µM | EC90 [1]: > 10 µM

O=C(Nc1nc2cc(-c3ccc(F)c(F)c3)ccc2s1)N1CCC(F)C1 (stereo not given)
EC50 [1]: 2.64 µM | EC90 [1]: 5.28 µM

O=C(NCCc1nc(-c2ccccc2)cs1)N1CCCCCC1
EC50 [1]: 0.11 µM | EC90 [1]: 0.236 µM
